Test results as given in the array DNA melting data of Ke et al. (doi:10.1101/2024.01.08.574731).

How the values were obtained:
[1] = melting temperature; fluorescence melt of hairpins on a sequencing array, two-state fit, raised by 9.35 °C to match UV melts; details: sodium 0.088 M
How it was run: (§1)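 Library hairpins on a sequenced MiSeq flow cell carried annealed Cy3 and quencher oligos, and their Cy3 fluorescence was imaged in 50 mM Na-HEPES pH 8.0 with 25 mM NaCl, in 2.5 °C steps up to 60 °C. Signals were normalised to Cy3 before quenching and to control constructs. Melting temperature and folding enthalpy were obtained from bootstrapped two-state fits, combined by inverse-variance weighting across four replicates, and the fitted temperatures were then raised by 9.35 °C to match UV melts.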

[2] = folding enthalpy; higher = less favourable; fluorescence melt of hairpins on a sequencing array, two-state fit; details: sodium 0.088 M
How it was run: as §1

Sequence	Tm [1] [°C]	folding enthalpy [2] [kcal/mol]
GCGAATGGAAACATTCAC (.(((((....))))).)	38.1	-18.6
GCGAATTCTCGC ((((....))))	47.9	-19.6
GCGAATTTCGC ((((...))))	48.8	-24.8
GCGACAAATCGC ((((....))))	43.6	-16.5
GCGACAATTCGC ((((....))))	44.8	-17.2
GCGACACGAAAGTGACGC (((.(((....))).)))	68.5	-38.7
GCGACAGATCGC ((((....))))	47.9	-20.7
GCGACAGGAAACCATCGC ((((..(....)..))))	35.8	-17
GCGACAGGAAACTGTCAC (.(((((....))))).)	43.8	-16.6
GCGACATATCGC ((((....))))	49.9	-23.4
GCGACCATCGC ((((...))))	46.4	-17.6
GCGACCATTCGC ((((....))))	47.4	-24.4
GCGACCCGTCGC ((((....))))	60.7	-40.1
GCGACCCTTCGC ((((....))))	51.1	-26.3
GCGACCGAAAGGTGCCGC ((((((....)))..)))	50.4	-15.6
GCGACCGAAAGGTTTCGC ((((((....)))..)))	49	-24.1
GCGACCGGTCGC ((((....))))	62	-55.6
GCGACCTGTCGC ((((....))))	68.3	-26.5
GCGACCTTCGC ((((...))))	48.2	-25.4
GCGACGAATCGC ((((....))))	49.6	-13.1
GCGACGCGAAAGCATGGC ((.(.((....)).).))	40.4	-9.76
GCGACGCGAAAGCCTAGC ((.(.((....)).).))	43.5	-18.9
GCGACGCGAAAGCGCAGC ((..(((....)))..))	58.9	-15.5
GCGACGCGAAAGCTTCGC ((((.((....)).))))	65.2	-45.6
GCGACGGTCGC ((((...))))	48.7	-28.4

Sequence	Tm [1] [°C]	folding enthalpy [2] [kcal/mol]
GCGACGTCGAAAGACCGC (((..(((....))))))	50.6	-25.4
GCGACTAATCGC ((((....))))	47.2	-24.2
GCGACTAGTCGC ((((....))))	65.2	-28.9
GCGACTATCGC ((((...))))	46.6	-16.8
GCGACTATTCGC ((((....))))	47.4	-19.3
GCGACTGCGAAAGCACGC (((..(((....))))))	48.8	-15.3
GCGACTGGAAACAGCCGC (((.(((....))).)))	56.2	-51.9
GCGACTTATCGC ((((....))))	48.8	-24.1
GCGAGACATCGC ((((....))))	55.1	-8
GCGAGACGAAAGTCACGC (((.(((....))).)))	68.5	-31.5
GCGAGACGAAAGTCCGC (((.(((....))))))	67.2	-29.3
GCGAGACTTCGC ((((....))))	56.6	-10.4
GCGAGAGCTCGC ((((....))))	52.5	-12.8
GCGAGAGGAAACTTTCGC ((((.((....)).))))	48.8	-33.8
GCGAGAGGTCGC ((((....))))	50.9	-8.36
GCGAGCAGTCGC ((((....))))	52.6	-26.2
GCGAGCCGAAAGGCCCGC (((.(((....))).)))	67.8	-26.1
GCGAGCGAAAGCTGCCGC ((((((....)))..)))	53.5	-13.1
GCGAGCGGTCGC ((((....))))	52	-22.4
GCGAGGACTCGC ((((....))))	56.1	-31.9
GCGAGGATCGC ((((...))))	59.4	-23.7
GCGAGGCATCGC ((((....))))	57.4	-26.3
GCGAGGCGAAAGCGGCGC (((..((....))..)))	66.8	-38.1
GCGAGGGATCGC ((((....))))	52.1	-16.6
GCGAGGTCGAAAGACCGC (((..(((....))))))	54.3	-9.59

Sequence	Tm [1] [°C]	folding enthalpy [2] [kcal/mol]
GCGAGGTTTCGC ((((....))))	49.4	-16
GCGAGTCGAAAGACCCGC (((.(((....))).)))	57.3	-48.2
GCGAGTGCGAAAGCACGC (((..(((....))))))	59	-9.67
GCGAGTGGAAACATTCGC ((((.((....)).))))	53.2	-35
GCGAGTGTCGC ((((...))))	47	-13.9
GCGATACATCGC ((((....))))	55.7	-27.5
GCGATACTCGC ((((...))))	49.3	-22.8
GCGATAGTCGC ((((...))))	52.5	-14
GCGATATATCGC ((((....))))	55.6	-25.9
GCGATCCGAAAGGACCGC (((.(((....))).)))	63.2	-36.1
GCGATCGAAAGATACGC ((((((....))).)))	50.1	-25.5
GCGATCGAAAGATAGCGC ((((((....)))..)))	55.5	-30.8
GCGATCGAAAGATTACGC ((((((....)))..)))	42	-30.4
GCGATCGAAAGATTCCGC ((((((....)))..)))	33.7	-23.8
GCGATCGAAAGATTTCGC ((((((....)))..)))	39.8	-26.4
GCGATCGGAAACGACCGC (((.(((....))).)))	55.5	-48.9
GCGATCGGAAACGATTGC ((.((((....)))).))	56.3	-43.5
GCGATGAGTCGC ((((....))))	54.8	-30.5
GCGATGATTCGC ((((....))))	50.9	-23.3
GCGATGCCGAAAGGCCGC (((..(((....))))))	59.3	-18
GCGATGCGAAAGCAGTGC ((..(((....)))..))	58.3	-22.7
GCGATGCGAAAGCCGCGC (((..((....))..)))	64.7	-27.7
GCGATGCGAAAGCCTAGC ((.(.((....)).).))	45	-21.8
GCGATGCGAAAGCGACGC (((..((....))..)))	65.7	-29.5
GCGATGCGAAAGCGCCGC (((..((....))..)))	62.1	-30.5

Sequence	Tm [1] [°C]	folding enthalpy [2] [kcal/mol]
GCGATGCGAAAGCTACGC (((..((....))..)))	65	-18.1
GCGATGCGAAAGCTCCGC (((..((....))..)))	52.5	-19.9
GCGATGCGAAAGCTTGGC ((.(.((....)).).))	43.8	-15.1
GCGATGGGAAACCATCAC (.(((((....))))).)	43.1	-15.9
GCGATGGGAAACCGTCGC ((((.((....)).))))	58.9	-50.2
GCGATGGGAAACTATCGC (((((.(....).)))))	55.9	-42
GCGATGGGTCGC ((((....))))	54.4	-23.4
GCGATGGTTCGC ((((....))))	49.8	-24.5
GCGATGTCGAAAGACCGC (((..(((....))))))	51	-29.5
GCGATGTCTCGC ((((....))))	48.6	-19.6
GCGATGTTCGC ((((...))))	49.9	-18.5
GCGATTGCGAAAGCACGC (((..(((....))))))	51.4	-20.1
GCGATTGGAAACAACCGC (((.(((....))).)))	48.4	-32.7
GCGATTGTCGC ((((...))))	48.2	-19.6
GCGCAAGGAAACCTACGC (((.(.(....).).)))	34.6	-16.4
GCGCACGAAAGTGACCGC ((((((....)))..)))	48.4	-21.9
GCGCACGAAAGTGCCGC ((((((....))).)))	62	-17.5
GCGCACGAAAGTGCTCGC ((((((....)))..)))	48.4	-13.5
GCGCACGAAAGTGTCCGC ((((((....)))..)))	48	-18.6
GCGCACGGAAACGTACGC (((.(((....))).)))	56	-44.3
GCGCAGCGAAAGCAGGGC ((.(.((....)).).))	51.2	-10.2
GCGCAGCGAAAGCATCGC (((..((....))..)))	47.4	-9.43
GCGCAGCGAAAGCCGAGC ((.(.((....)).).))	46.7	-9.37
